The source of these data is ChEMBL document CHEMBL3868583, “6-Aryl substituted 4-(4-cyanomethyl) phenylamino quinazolines as a new class of isoform-selective PI3K-alpha inhibitors” (Eur J Med Chem, 2016).

Data set [1] can be described thus: Downregulation of PI3Kalpha expression in human PC3 cells at 30 uM by Western blot analysis. It is filed as functional, cell-based. The conditions noted are these: PC-3. An outline of the steps: (§1)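 MCF-7 or PC-3 cells (2 × 10^6) treated with compound, lysed (1 × 10^6 cells) in cold NP-40 buffer with protease inhibitors 30 min on ice, 12,000 g 10 min 4 °C. 50 µg protein per lane on SDS-PAGE, PVDF transfer, 5% milk block, primary antibody 2 h, HRP secondary 1 h, ECL on film; β-actin internal control.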

The subject of data set [2] is PC-3. Briefly: Induction of cell cycle arrest in human PC3 cells assessed as accumulation at G1 phase at 10 uM after 24 hrs by propidium iodide-staining based FACS analysis (reference value: 39 %). It counts as functional. An outline of the steps: (§2)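 MCF-7 or PC-3 cells treated at indicated concentrations for 24 h, pelleted, PBS-washed, fixed in ice-cold 70% ethanol overnight at 4 °C. RNase 0.2 mg/mL 1 h at 37 °C, propidium iodide 10 µg/mL 30 min dark. 10,000 events (FL2-A vs FL2-W) by flow cytometry; fractions in apoptosis/sub-G1, G1, S, G2-M.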

The test system of data set [3] is PC-3. Description: Induction of cell cycle arrest in human PC3 cells assessed as apoptotic cells at 20 uM after 24 hrs by propidium iodide-staining based FACS analysis (reference value: 2 %). It is filed as functional. An outline of the steps:
(§3)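 PC-3 cells exposed 24 h at indicated concentrations, pelleted, fixed overnight in ice-cold 70% ethanol at 4 °C, RNase 0.2 mg/mL at 37 °C 1 h, propidium iodide 10 µg/mL 30 min in dark; 10,000 events acquired (FL2-A vs FL2-W); DNA histograms modelled for apoptotic (sub-G1), G1, S and G2-M fractions.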

Data set [4] relates to PC-3. Description: Induction of cell cycle arrest in human PC3 cells assessed as apoptotic cells at 30 uM after 24 hrs by propidium iodide-staining based FACS analysis (reference value: 2 %). It is filed as functional. Summed up: as §3
Data set [5] in a line: Cytotoxicity against human PC3 cells assessed as cell growth inhibition after 12 hrs by MTT assay. The conditions noted are these: PC-3, 12 h. It is filed as functional.
Data set [6] has as its system Mus musculus. Description: Toxicity in Swiss mouse implanted with Swiss mouse EAC cells assessed as mortality at 70 mg/kg, ip administered for 1 to 9 days measured on day 12. It is filed as organism-based, Ehrlich. As to conditions: in vivo. Summed up:
(§4)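 1×10^7 EAC cells injected intraperitoneally into Swiss mice on day 0. Mice randomized next day: treated groups n=7, saline control n=10 (0.2 ml i.p.). Dosing i.p. days 1–9. Sacrifice on day 12; ascitic fluid collected from the peritoneal cavity. % tumor growth inhibition from total tumor cell count versus control. Body weight and mortality tracked.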

Data set [7] in a line: Downregulation of PI3Kbeta expression in human PC3 cells at 30 uM by Western blot analysis. It is filed as functional, cell-based. As to conditions: PC-3. An outline of the steps: as §1
The subject of data set [8] is PC-3. Description: Induction of cell cycle arrest in human PC3 cells assessed as accumulation at G2 phase at 20 uM after 24 hrs by propidium iodide-staining based FACS analysis (reference value: 17 %). It counts as functional. An outline of the steps:
as §2

Data set [9] is described as follows: Downregulation of PI3Kgamma expression in human PC3 cells at 30 uM by Western blot analysis. It is filed as functional, cell-based. As to conditions: PC-3. Summed up:
as §1

Data set [10] deals with Mus musculus. Briefly: Toxicity in Swiss mouse implanted with Swiss mouse EAT cells assessed as body weight at 15 mg/kg, ip administered for 1 to 9 days measured on day 13 (reference value: 24.1 g). It counts as organism-based. The conditions noted are these: in vivo.
Data set [11] has as its system Mus musculus. Briefly: Toxicity in Swiss mouse implanted with Swiss mouse EAT cells assessed as body weight at 25 mg/kg, ip administered for 1 to 9 days measured on day 9 (reference value: 22.8 g). The conditions noted are these: in vivo. It is filed as organism-based.
For data set [12], the system named is MCF7. Description: Induction of cell cycle arrest in human MCF7 cells assessed as accumulation at G2 phase at 20 uM after 24 hrs by propidium iodide-staining based FACS analysis (reference value: 20 %). It is filed as functional. An outline of the steps: as §2
For data set [13], the system named is Mus musculus. Briefly: Toxicity in Swiss mouse implanted with Swiss mouse EAT cells assessed as body weight at 25 mg/kg, ip administered for 1 to 9 days measured on day 5 (reference value: 22.6 g). It is filed as organism-based. The conditions noted are these: in vivo.
Data set [14] is described as follows: Downregulation of PI3Kdelta expression in human MCF7 cells at 30 uM by Western blot analysis. It counts as functional, cell-based. Summed up:
as §1

Data set [15] deals with Mus musculus. Briefly: Toxicity in Swiss mouse implanted with Swiss mouse EAC cells assessed as body weight at 25 mg/kg, ip administered for 1 to 9 days measured on day 1 (reference value: 22.8 g). As to conditions: in vivo. It counts as organism-based, Ehrlich.
In data set [16] the test system is MCF7. Briefly: Induction of cell cycle arrest in human MCF7 cells assessed as accumulation at G1 phase at 20 uM after 24 hrs by propidium iodide-staining based FACS analysis (reference value: 50 %). It is filed as functional. Summed up: as §2
The nature of data set [17]: Anticancer activity against Swiss mouse EAC cells implanted in Swiss mouse assessed as tumor growth inhibition at 25 mg/kg, ip administered for 1 to 9 days measured on day 12 relative to control. The conditions noted are these: Ehrlich, read-out: TGI. It is filed as functional. An outline of the steps:
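Swiss mice given 1 × 10^7 EAC cells i.p. on day 0, randomized next day (treated n=7, control n=10). Compound given i.p. days 1-9; saline control (0.2 ml i.p.), 5-fluorouracil 20 mg/kg i.p. reference. Sacrificed day 12; ascitic fluid collected; % TGI from total peritoneal tumor cell count versus control.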

The subject of data set [18] is MCF7. Description: Induction of cell cycle arrest in human MCF7 cells assessed as accumulation at S phase at 20 uM after 24 hrs by propidium iodide-staining based FACS analysis (reference value: 30 %). It counts as functional. Summed up: as §2
Data set [19] relates to MCF7. Description: Induction of cell cycle arrest in human MCF7 cells assessed as accumulation at G2 phase at 10 uM after 24 hrs by propidium iodide-staining based FACS analysis (reference value: 20 %). It is filed as functional. Summed up: as §2
Data set [20] deals with Mus musculus. Description: Toxicity in Swiss mouse implanted with Swiss mouse EAC cells assessed as mortality at 25 mg/kg, ip administered for 1 to 9 days measured on day 12. The conditions noted are these: in vivo. It counts as organism-based, Ehrlich. Summed up:
as §4

The subject of data set [21] is MCF7. Briefly: Induction of cell cycle arrest in human MCF7 cells assessed as accumulation at G1 phase at 30 uM after 24 hrs by propidium iodide-staining based FACS analysis (reference value: 50 %). It counts as functional. An outline of the steps: as §2
Data set [22] has as its system MCF7. Briefly: Induction of cell cycle arrest in human MCF7 cells assessed as apoptotic cells at 30 uM after 24 hrs by propidium iodide-staining based FACS analysis (reference value: 8 %). It is filed as functional. An outline of the steps:
as §2

Data set [23] has as its system MCF7. Description: Induction of cell cycle arrest in human MCF7 cells assessed as accumulation at G1 phase at 10 uM after 24 hrs by propidium iodide-staining based FACS analysis (reference value: 50 %). It counts as functional. Summed up: as §2
In data set [24] the test system is Mus musculus. Description: Toxicity in Swiss mouse implanted with Swiss mouse EAT cells assessed as body weight at 25 mg/kg, ip administered for 1 to 9 days measured on day 13 (reference value: 24.1 g). It counts as organism-based. The conditions noted are these: in vivo.
In data set [25] the test system is Mus musculus. Briefly: Toxicity in Swiss mouse implanted with Swiss mouse EAT cells assessed as mortality at 25 mg/kg, ip administered for 1 to 9 days measured on day 9 and 13. It is filed as organism-based. As to conditions: in vivo. An outline of the steps:
(§5)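 EAC cells harvested from 8–10-day ascitic Swiss mice; 1×10^7 cells injected intramuscularly into right thigh of Swiss male mice on day 0. Randomized next day: treated n=7, saline control n=10 (0.2 ml i.p.). Dosing i.p. days 1–9. […] Body weight and mortality tracked.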

Data set [26] deals with Mus musculus. Description: Toxicity in Swiss mouse implanted with Swiss mouse EAT cells assessed as mortality at 15 mg/kg, ip administered for 1 to 9 days measured on day 9 and 13. It counts as organism-based. As to conditions: in vivo. Summed up:
as §5

The target of data set [27] is Phosphatidylinositol 4,5-bisphosphate 3-kinase catalytic subunit alpha isoform (Homo sapiens, UniProt P42336). As to conditions: MCF7, 30 uM.
Sequence of Phosphatidylinositol 4,5-bisphosphate 3-kinase catalytic subunit alpha isoform (P42336 whole entry, canonical isoform): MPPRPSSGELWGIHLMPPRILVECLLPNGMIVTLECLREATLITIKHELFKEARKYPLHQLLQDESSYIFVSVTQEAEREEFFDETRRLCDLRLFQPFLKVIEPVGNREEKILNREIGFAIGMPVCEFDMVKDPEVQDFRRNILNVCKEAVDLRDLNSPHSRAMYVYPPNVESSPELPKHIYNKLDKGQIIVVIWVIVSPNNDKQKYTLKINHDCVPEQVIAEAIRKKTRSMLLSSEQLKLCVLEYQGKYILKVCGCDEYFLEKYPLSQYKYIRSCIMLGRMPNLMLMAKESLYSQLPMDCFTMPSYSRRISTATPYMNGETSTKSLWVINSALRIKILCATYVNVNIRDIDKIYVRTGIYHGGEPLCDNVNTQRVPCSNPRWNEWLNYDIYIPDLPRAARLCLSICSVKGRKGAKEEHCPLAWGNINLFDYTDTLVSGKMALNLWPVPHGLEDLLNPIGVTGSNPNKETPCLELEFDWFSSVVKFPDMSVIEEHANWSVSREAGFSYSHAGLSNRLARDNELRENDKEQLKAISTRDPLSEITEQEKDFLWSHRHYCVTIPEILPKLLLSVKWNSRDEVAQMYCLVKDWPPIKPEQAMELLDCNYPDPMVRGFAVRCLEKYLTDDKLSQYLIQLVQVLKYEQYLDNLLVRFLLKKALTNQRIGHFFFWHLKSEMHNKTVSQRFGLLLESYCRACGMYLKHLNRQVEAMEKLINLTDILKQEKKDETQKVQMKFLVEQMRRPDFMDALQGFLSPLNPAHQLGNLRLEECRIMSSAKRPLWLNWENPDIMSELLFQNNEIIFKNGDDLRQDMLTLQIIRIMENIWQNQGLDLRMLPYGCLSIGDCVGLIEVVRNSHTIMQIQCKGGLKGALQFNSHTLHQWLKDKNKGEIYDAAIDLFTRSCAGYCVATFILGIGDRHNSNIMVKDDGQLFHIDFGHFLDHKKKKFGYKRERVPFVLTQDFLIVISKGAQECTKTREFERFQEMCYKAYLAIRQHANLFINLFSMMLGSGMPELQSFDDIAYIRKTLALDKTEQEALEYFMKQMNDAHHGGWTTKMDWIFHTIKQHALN

On to `N#CCc1ccc(Nc2ncnc3ccc(-c4cncc5ccccc45)cc23)cc1`, for which the Activity in data set [1] was 100%; in [2] it was 44%; in data set [3] it was 10%; in [4], 25%; in data set [6], “Non-Toxic”; in data set [7], 42%. Further, the Activity in data set [8] amounted to 9%; in data set [9] it was 20%. In addition, the GI50 in [5] worked out at 189 µM.

In the case of `N#CCc1ccc(Nc2ncnc3ccc(-c4ccc5[nH]ccc5c4)cc23)cc1`, the Activity was found to be 22.57 g in [10]; 21 g in [11]; 7% in [12]; 20.61 g in data set [13]; 30% in data set [14]; 20.57 g in data set [15]. Besides, the Activity in data set [16] is 51%; in data set [18], 42%; in data set [19], 1%; in data set [20], “Non-Toxic”; in data set [21], 44%; in data set [22], 37%. For the same molecule, the Activity is 59% in [23], 21.81 g in data set [24], “Non-Toxic” in data set [25] and “Non-Toxic” in data set [26]. Moreover, in [17], the inhibition in vivo at 25 mg/kg is 62%. Besides, the inhibition in data set [27] is 80%.
